Measured values published in ChEMBL document CHEMBL4371095, “Triazole-Based Inhibitors of the Wnt/β-Catenin Signaling Pathway Improve Glucose and Lipid Metabolisms in Diet-Induced Obese Mice” (J Med Chem, 2019).
Calls of active or inactive are those of the source. The calls are words filed in the database; no cut-off is given here.

Assays:
HEK293 [1] = assay: Growth inhibition of HEK293 cells harboring Wnt after 24 hrs by CellTiter-Fluor assay; type: cell-based; conditions: human, hek293, 24 h
Method in brief: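 HEK293 cells stably carrying the TOPFlash reporter were plated at 2000/well in DMEM with 10% FBS and incubated overnight. Compound was added with recombinant human Wnt-3a, then incubated 24 h at 37 °C. CellTiter-Fluor reagent was added and fluorescence read after 30 min at 37 °C.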

[2] = Inhibition of Wnt3a activated Wnt/beta-catenin signaling (unknown origin) expressed in HEK293 cells harboring TCF/LEF-responsive luciferase preincubated with cells followed by Wnt3a addition and measured after 24 hrs by luciferase reporter gene assay; type: cell-based; conditions: Homo sapiens
Method in brief: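 HEK293 cells stably carrying TOPFlash/GFP were plated at 2000/well in DMEM with 10% FBS and kept overnight at 37 °C. Compound was pin-transferred, then recombinant human Wnt-3a was added (200 ng/mL working stock). After 24 h at 37 °C, ONE-Glo luminescence was read after 30 min. IC50 is mean ± SE from three independent experiments.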

[3] = Oral bioavailability in mouse; type: ADME, organism-based; conditions: in vivo
HEK293 [4] = assay: Growth inhibition of unstimulated HEK293 cells up to 100 uM after 72 hrs by CellTiter-Fluor assay; type: cell-based; conditions: human, hek293, 72 h
Method in brief: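 Unstimulated HEK293 cells were plated at 3.5×10^5/well and grown for 24 h, then incubated with compound for 72 h. Viability was read with CellTiter-Fluor.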

Axin-1 (Homo sapiens) = Axin-1 (Homo sapiens) (UniProt O15169); assay: Stabilization of Axin1 in human HuH7 cells assessed as decrease in lipid accumulation at 5 uM after 36 hrs by nile red staining based fluorescence microscopic method; type: cell-based
Sequence of Axin-1 (Homo sapiens) (O15169 whole entry): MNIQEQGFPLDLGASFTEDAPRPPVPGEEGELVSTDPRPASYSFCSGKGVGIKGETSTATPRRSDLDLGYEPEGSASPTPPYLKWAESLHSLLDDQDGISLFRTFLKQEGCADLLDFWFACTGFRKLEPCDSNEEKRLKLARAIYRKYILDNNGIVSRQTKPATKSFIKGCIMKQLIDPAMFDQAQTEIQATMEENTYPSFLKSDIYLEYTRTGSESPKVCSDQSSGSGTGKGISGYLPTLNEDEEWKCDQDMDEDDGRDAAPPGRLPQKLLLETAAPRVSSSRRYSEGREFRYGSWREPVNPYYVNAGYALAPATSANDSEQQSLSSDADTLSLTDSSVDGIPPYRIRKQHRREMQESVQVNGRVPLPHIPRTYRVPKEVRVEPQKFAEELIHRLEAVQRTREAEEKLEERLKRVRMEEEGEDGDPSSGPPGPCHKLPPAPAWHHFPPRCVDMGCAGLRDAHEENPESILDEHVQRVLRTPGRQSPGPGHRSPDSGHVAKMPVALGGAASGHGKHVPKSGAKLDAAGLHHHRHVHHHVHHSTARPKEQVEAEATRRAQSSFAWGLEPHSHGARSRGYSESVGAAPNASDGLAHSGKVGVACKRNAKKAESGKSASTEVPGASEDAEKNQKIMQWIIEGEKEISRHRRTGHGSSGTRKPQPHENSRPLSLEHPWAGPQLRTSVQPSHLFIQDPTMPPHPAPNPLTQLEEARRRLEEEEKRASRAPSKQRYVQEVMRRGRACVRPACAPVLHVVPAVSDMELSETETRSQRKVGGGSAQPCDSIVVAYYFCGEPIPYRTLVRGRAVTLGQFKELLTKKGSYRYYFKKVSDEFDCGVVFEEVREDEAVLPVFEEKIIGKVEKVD
Method in brief: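 Huh7 cells on collagen I-coated coverslips were treated with 5 μM compound for 36 h, then with 200 μM sodium oleate for a further 12–16 h. Cells were stained with 1 μM Nile red in HBSS for 10 min at 37 °C in the dark and imaged by fluorescence microscopy at 552/636 nm.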

HEK293 [5] = assay: Inhibition of LiCl-activated Wnt/beta-catenin/Axin signaling (unknown origin) expressed in HEK293 cells assessed as degradation of beta-catenin by measuring decrease in beta-catenin protein expression after 24 hrs by Western blot method; type: cell-based; conditions: Homo sapiens
Method in brief: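 HEK293 cells were treated with compound in the presence of lithium chloride for 24 h. Lysis buffer contained 10 mM HEPES, 100 μM EDTA, 10 mM KCl, 0.5% NP40 and inhibitors. Protein was quantified by BCA, resolved on 10% SDS-PAGE, and immunoblotted for β-catenin.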

| SMILES | IC50 [2] | growth inhibition (GI) (HEK293 [1]) | also measured |
| --- | --- | --- | --- |
| Cc1ccccc1-n1nnc(C(=O)Nc2ccc3ccccc3c2)c1C | 4.9 µM | Non-Toxic | – |
| CC(=O)c1ccccc1-n1nnc(C(=O)Nc2ccc3ccccc3n2)c1C | 8.8 µM | Non-Toxic | – |
| Oc1nc(-c2ccc(C(F)(F)F)cc2)nc2c1CSCC2 | – | – | Activity (Axin-1 (Homo sapiens)): Active |
| Cc1c(C(=O)Nc2ccc3ccccc3n2)nnn1-c1cccc2ccccc12 | 5.5 µM | Non-Toxic | inhibition (HEK293 [5]): inactive |
| Cc1c(C(=O)Nc2ccc3ccccc3n2)nnn1-c1ccccc1C(N)=O | > 10 µM | Non-Toxic | – |
| Cc1ccc(-n2nnc(C(=O)Nc3ccc4ccccc4n3)c2C)cc1 | > 10 µM | Non-Toxic | – |
| Cc1ccccc1-n1nnc(C(=O)Nc2ccc3cc(CN4CCOCC4)ccc3n2)c1C | 1.3 µM | Non-Toxic | – |
| Cc1ccccc1-n1nnc(C(=O)Nc2ccc3cc(CN4CCCCC4)ccc3n2)c1C | 1.2 µM | Non-Toxic | – |
| Cc1c(C(=O)Nc2ccc3ccccc3n2)nnn1-c1ccccc1N1CCOCC1 | 1.9 µM | Non-Toxic | – |
| Cc1cccc(-n2nnc(C(=O)Nc3ccc4ccccc4n3)c2C)c1 | > 10 µM | Non-Toxic | – |

More lines, in order of falling IC50 [2], values ahead:

| IC50 [2] | SMILES | growth inhibition (GI) (HEK293 [1]) | also measured |
| --- | --- | --- | --- |
| 0.83 µM | Cc1ccccc1-n1nnc(C(=O)Nc2ccc3cc(Br)ccc3n2)c1C | Non-Toxic | – |
| 0.75 µM | Cc1cc(/C=C/c2ccc3cc(N(C)C)ccc3[n+]2C)c(C)n1-c1ccccc1 [PYRVINIUM] | – | bioavailability [3]: < 1% |
| 0.39 µM | Cc1c(C(=O)Nc2ccc3ccccc3n2)nnn1-c1ccccc1-c1ccccc1 | Non-Toxic | – |
| 0.27 µM | Cc1ccc(-n2nnc(C(=O)Nc3ccc4ccccc4n3)c2C)c(C)c1 | Non-Toxic | – |
| 0.23 µM | Cc1ccccc1-n1nnc(C(=O)Nc2ccc3cc(CN4CCSCC4)ccc3n2)c1C | Non-Toxic | – |
| 0.14 µM | Cc1cccc(-n2nnc(C(=O)Nc3ccc4ccccc4n3)c2C)c1C | Non-Toxic | – |
| 0.034 µM | Cc1c(C(=O)Nc2ccc3ccccc3n2)nnn1-c1ccccc1C#N | Non-Toxic | – |
| 0.025 µM | CC(C)c1c(C(=O)Nc2ccc3ccccc3n2)nnn1-c1ccccc1F | Non-Toxic | – |
| 0.018 µM | COc1ccccc1-n1nnc(C(=O)Nc2ccc3ccccc3n2)c1C | Non-Toxic | – |
| 0.0076 µM | Cc1c(C(=O)Nc2ccc3ccccc3n2)nnn1-c1ccccc1Br | Non-Toxic | – |
| 0.0047 µM | CCc1c(C(=O)Nc2ccc3ccccc3n2)nnn1-c1ccccc1F | Non-Toxic | – |
| 0.0012 µM | Cc1c(C(=O)Nc2ccc3ccccc3n2)nnn1-c1ccccc1F | Non-Toxic | growth inhibition (GI) (HEK293 [4]): Toxic |
